Variants at the floor of the assay were thinned out.
B1: tRNA (parent)
chain: GUUCCGUUGGCGUAAUGGUAACGCGUCUCCCUCCUAAGGAGAAGACUGCGGGUUCGAGUCCCGUACGGAACG

Variants of: B1
Experiment: yeast fitness relative to wild type (ratio to wild type); higher = fitter; tRNA-Arg(CCU), competitive growth, 37 C, YPD
In short: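 The tRNA-Arg(CCU) gene variants were made by chemical synthesis with a 3% per-site mutation rate at 69 sites and inserted at the native genomic locus of Saccharomyces cerevisiae. After pooling, the strains were competed in YPD at 37°C for 24 hours in six parallel replicates. Gene amplicons from the start population and each end population were read by 100-nucleotide paired-end sequencing, and Darwinian fitness relative to wild type was taken from genotype frequency changes. Genotypes needed ≥ 100 starting reads, and estimates < 0.5 were set to 0.5.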

Variant	yeast fitness
C61A U64C	0.801
A57G G63A	0.879
C62U A70C	0.91
A57G C61G C66U	≤ 0.5
A57C U64A	0.707
G58C	0.992
G58A	0.981
G58U	1.04
G58C C60G	0.683
G58A G63C	0.784
G58A G63A	0.954
C61G U64G	0.651
C61G U64C	0.579
G58A G68U A70G	0.601
C60G	0.664
C60U	0.779
C60A	0.613
C60U G68C	0.752
G67A A69G	0.974
A65U A70C	0.823
C60G G63A A65U C66U	≤ 0.5
U59G C60A	0.509
C60G G67C	0.574
C61U A65C	0.864

Variant	yeast fitness
C60G A70U	0.624
C60G A70C	0.66
C60G A70G	0.58
C62G A69C	0.617
A57C G68C	0.729
G58U A65U	0.979
C60G A69G	0.597
G58U G63C	0.586
A57U C61G	0.592
A57U C61A	0.528
C66U G68A	0.871
U64A A65C G68A	0.526
C61G G67C G68A	0.611
U64C A69C A70U	0.757
G58A U59C	0.971
C61G A70C	0.763
C66U A69C	0.743
C66U A69U	0.831
G58A G63A A65C	0.584
C61U U64G	0.674
A57U C60G G68C	0.532
C61U A65U C66U	≤ 0.5
C62U A69C	1.02
C62U A69G	0.918

Variant	yeast fitness
A65C A69G A70U	0.519
C61U A70G	0.979
C61U A70C	0.939
A65G C66G A70G	≤ 0.5
A57G C61G C62A	0.633
G63A A65G A69U	0.609
G63C G68U	0.568
G63C G68C	0.761
C60U G63C	0.572
C61A G68C	0.607
C61A G68U	0.534
A57U U64C	0.783
G58C G68C	0.937
G58C G68U	0.75
G58C G68A	0.776
U59G A70U	0.747
A65U G67A	0.839
U59G G67C	0.659
C61A A65G G68A	≤ 0.5
U59C C66U	0.911
U59C C66G	0.668
A57G U64C	0.979
A57G U64A	0.755
A57G U64G	0.841

Variant	yeast fitness
C62A G63A A70C	0.54
A57C C62G	0.818
G63A U64G	0.8
C60U C62U	0.659
U59C A65U	0.96
U59C A65G	0.938
C61U G63A	0.874
A57G G58A C60A C66U	0.595
A65G A70C	0.889
U59C A69C	0.968
C60A C62U	0.624
C61A C66A	0.627
C61A C66U	0.691
A57G C66G	0.783
A57G C66A	0.652
A57U C60G	0.532
A57U C60A	0.54
U59A C61G	0.62
U59A C61U	0.711
U59A U64A	0.73
U64A A69G	0.719
C60A G68U	0.587
C62A G68C	0.875
C62A G68A	0.797

Variant	yeast fitness
C61U U64A A69G	0.597
A65C A70U	1.06
A65C A70G	1.06
G58A A65C	1.05
G58A A65G	0.965
C60G A69U A70U	0.545
C61G A65U	0.651
U64A G67A	0.84
U59C C62U G68U	0.609
G67A A70C	0.901
C60A C61G A65U	≤ 0.5
C62G C66U	0.652
C61U A69G	0.878
U59A A69C	0.914
A57U A69U	0.668
A57U A69C	0.69
G63A G67U	0.686
U59C C61G	0.588
G58A C61U	1.03
U59G A65C C66A	≤ 0.5
A57C G58C U59G C66U	0.606
G63A A65G	0.889
U64G A65U	0.648
G58C A69C	1.02

Variant	yeast fitness
C66G A69U	0.746
C66G A69C	0.782
G58A C61U A70G	1.02
C66A G67A	0.557
C61G G67C	0.61
C61G G67A	0.592
C61A G67A A69C	0.524
U59A A65C A70C	0.551
A57G U59A C62U	≤ 0.5
A57U U59A A69C	0.654
G58C U59A G67C	0.556
C61U G63U G68A	0.529
A57C G58A	0.696
A57C G58C	0.77
C60U C62U A70C	0.539
U59C G68C	0.765
C62U	0.994
C62G	0.924
C62A	0.72
U64A A70G	0.711
U64A A70U	0.884
G63C C66G	0.709
G63C C66U	0.666
U64C G68U	1.01

Variant	yeast fitness
A57C G67A	0.504
A57C G67U	0.516
G58C C62G A70U	0.616
G68A	0.963
G58A U64C	0.976
G58A U64G	1.01
G63A C66U	0.826
C60A A70U	0.68
G58A C61G A70U	0.749
G63A A70G	0.804
C60G C66G G68A	≤ 0.5
C61U C62U	0.748
C61U C62G	0.718
G58A G67C A69C	0.542
U59C G67A	0.835
C61A	0.707
C61U	1.01
C61G	0.688
U59G A65C	0.558
G68A A69U	0.791
G68A A69G	0.827
A65U G68C	0.625
A65U G68U	0.99

From the RNAGym collection of RNA variant scans (doi:10.1126/science.aae0568)
